The values below come from publication PMC6448596 (Cell reports, 2019).

In assay [1] the test system is Molm13 cells. Briefly: Proliferation assay. It counts as cell-based. To be noted: Homo sapiens, MOLM-13, 72 h. The method, boiled down:
(§1)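 CellTiter-Glo, 5,000 cells/well. Cells received 0.1% DMSO or at least five two-fold dilutions of test compound (top 50 μM, final DMSO 0.1%), in triplicate wells and ≥2 biological replicates, for 72 h at 37°C. Reagent was added after equilibration to RT, with 30 min dark incubation before luminescence. Signals were normalized to DMSO wells and GI50 obtained by curve fitting. Curve error bars are SEM.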

The test system of assay [2] is MV4:11 cells. Briefly: Proliferation assay. It counts as cell-based, human. The note with it: Homo sapiens, MV4-11, 72 h, MV4:11, 3 days, mean with SEM. The method, boiled down: as §1
Assay [3] relates to MA93 cells. Kind of assay: Proliferation assay. It counts as cell-based. To be noted: Homo sapiens, 72 h. The method, boiled down:
(§2)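 CellTiter-Glo at 2,000 cells/well. MA93 Ras and MA93 FLT3/ITD were maintained in IMDM/20% FBS. Parental MA93 received IMDM/20% FBS plus 10 ng/mL human SCF, TPO, FLT3L, IL3 and IL6. Dosing used ≥5 two-fold dilutions from 50 μM top, 0.1% DMSO final, in triplicate wells with ≥2 biological replicates. Plates ran 72 h at 37°C, followed by 30 min reagent incubation at RT in the dark. GI50 came from DMSO-normalized luminescence.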

The subject of assay [4] is MA93 FLT3-ITD cells. Kind of assay: Proliferation assay. It counts as cell-based. The note with it: Homo sapiens, 72 h. The method, boiled down:
as §2

In assay [5] the test system is RN2 cells. Briefly: Proliferation assay. It counts as cell-based, murine. The note with it: Mus musculus, 72 h. The gist of the method: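 Murine RN2 cells were seeded at 2,500/well and exposed to ≥5 two-fold dilutions (top 50 μM, 0.1% DMSO final) in triplicate wells, with ≥2 biological replicates, for 72 h. MTS reagent was added for 1.25 h at 37°C and absorbance read at 490 nm. Values were normalized to DMSO wells and GI50 fitted. Error bars are SEM.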

Assay [6] concerns the target T1, WDR5 (Homo sapiens, UniProt P61964). Kind of assay: 10-mer-Thr-FAM peptide TR-FRET competition assay. It counts as binding. To be noted: relative to C3.
Assay [7] relates to THP-1 cells. Kind of assay: Proliferation assay. In kind it is cell-based. The note with it: Homo sapiens, THP-1, 72 h. The gist of the method:
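THP-1 cells were grown in RPMI-1640 with 0.05 mM 2-mercaptoethanol and 10% FBS. Cells were plated 5,000/well with ≥5 two-fold dilutions of test compound (top 50 μM, 0.1% DMSO final), in triplicate wells with ≥2 biological replicates.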

Assay [8] deals with NOMO-1 cells. Kind of assay: Proliferation assay. In kind it is cell-based. The note with it: Homo sapiens, NOMO-1, 72 h. The gist of the method:
as §1

Assay [9] has as its system HEL cells. Kind of assay: Proliferation assay. It counts as cell-based. The note with it: Homo sapiens, 72 h. The method, boiled down: as §1
Assay [10] has as its system HL60 cells. Briefly: Proliferation assay. In kind it is cell-based. To be noted: Homo sapiens, HL-60, 72 h. The gist of the method: as §1
In assay [11] the test system is K562 cells. Briefly: Proliferation assay. It counts as cell-based. The note with it: Homo sapiens, K562, 72 h. The method, boiled down:
as §1

Assay [12] concerns MA93 Ras cells. Briefly: Proliferation assay. It counts as cell-based. To be noted: Homo sapiens, MA9.3RAS, 72 h. The gist of the method:
as §2

Assay [13] deals with SET-2 cells. Kind of assay: Proliferation assay. It counts as cell-based. The note with it: Homo sapiens, SET-2, 72 h. The method, boiled down:
as §1

Assay [14] relates to GDM-1 cells. Kind of assay: Proliferation assay. It counts as cell-based. The note with it: Homo sapiens, GDM-1, 72 h. The gist of the method: as §1
The subject of assay [15] is MONO-Mac-6 cells. Kind of assay: Proliferation assay. The note with it: Homo sapiens, MONO-MAC-6, 72 h. It counts as cell-based. The method, boiled down:
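MONO-MAC-6 cells were maintained in RPMI with 10% FBS, non-essential amino acids and OPI supplement. CellTiter-Glo used 5,000 cells/well and ≥5 two-fold dilutions from 50 μM (0.1% DMSO final), in triplicate wells with ≥2 biological replicates, over 72 h at 37°C.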

In assay [16] the target is T1, WDR5. Briefly: ChIP-Seq of WDR5. It counts as cell-based. To be noted: MV4:11, 2 μM, 4 h. The gist of the method:
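MV4:11 cells at 10^6/ml were treated 4 h with 2 μM test compound, negative control or 0.1% DMSO. Cells were concentrated to 4 × 10^6/ml in PBS, fixed in 1% formaldehyde for 10 min at RT and quenched with 125 mM glycine. They were lysed in 1% SDS FA buffer. Sheared chromatin was diluted to 0.1% SDS and immunoprecipitated overnight at 4°C with anti-WDR5 (D9E1I or 429A) or IgG on BSA-blocked protein-A agarose. Peaks were compared by normalized average read counts.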

Assay [17] relates to gene expression in MV4:11 cells. Briefly: RNA-Seq. It counts as cell-based, human. To be noted: MV4:11, 2 μM, 3 days.
Assay [18] deals with T1, WDR5. Briefly: ChIP-PCR of WDR5 binding. In kind it is cell-based. The note with it: MV4:11, 36 μM, 4 h. The gist of the method: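 MV4:11 cells were treated 4 h with 36 μM test compound, its negative control or DMSO. They were cross-linked in 0.75–1% formaldehyde for 10 min at RT and quenched with 125 mM glycine. Cells were lysed in SDS/Triton formaldehyde lysis buffer. Chromatin from 6 million cells was used per IP, with anti-WDR5 (D9E1I) or IgG, followed by low-salt, high-salt, LiCl and TE washes. Signal is % input, biological triplicate, SEM.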

Assay [19] relates to gene body transcription in MV4:11 cells. Kind of assay: PRO-Seq. It counts as cell-based, human. The note with it: MV4:11, 36 μM, 15, 30 or 60 min. The gist of the method:
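30 million MV4:11 cells were harvested 15, 30 or 60 min after test compound; 0.1% DMSO for 60 min was the reference. Cells were swollen on ice, lysed with 0.1% Triton/10% glycerol and Dounce-homogenized. Nuclei were stored at −80°C in 40% glycerol freezing buffer (2 × 10^7 nuclei/100 μl) and used for nuclear run-on. Beads were washed in high/medium/low salt; RNA was TRIzol-extracted.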

The target in assay [20] is T1, WDR5. Briefly: Subcellular fractionation, WDR5 western blot. In kind it is cell-based. To be noted: MV4:11, 36 μM, 4 h. (A western blot detects proteins with antibodies after separation by electrophoresis.)
Assay [21] concerns ribosome protein gene expression in MV4:11 cells. Briefly: RT-qPCR quantification of RPG mRNA expression. It counts as cell-based, human. To be noted: MV4:11, three days, 50 µM OICR-9429 (adjusted to relative GI50). The method, boiled down: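 Cells were lysed in Trizol and total RNA isolated on columns with DNase digestion. 1 μg RNA was reverse transcribed with MuLV reverse transcriptase in 20 μl, then diluted three-fold in nuclease-free water before qPCR.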
(Quantitative PCR measures a nucleic acid by following its amplification.)

Assay [22] relates to p53 and p21 protein levels in MV4:11 cells. Kind of assay: p53/p21 induction western blot. In kind it is cell-based, human. To be noted: MV4:11, 30 µM OICR-9429. The method, boiled down: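 Treatment lasted 24 h with test compound or its negative control, at 2 μM in MV4:11 and 3 μM in Molm13. Comparators were 2 μM Nutlin-3 or 0.1% DMSO. Four million cells were PBS-washed and lysed 10 min on ice in Kischkel buffer. p53 and p21 were detected by western blot, with histone H3 as loading control.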

The subject of assay [23] is p53 turnover in MV4:11 cells. Kind of assay: Cycloheximide. It counts as cell-based, human. The note with it: MV4:11, 2 μM, 24 h before CHX. The gist of the method: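 Before the cycloheximide chase, MV4:11 cells were pretreated 24 h with 2 μM test compound, 2 μM Nutlin-3 as comparator, or DMSO only. p53 was then followed by immunoblot.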

Where only a bound is given, the exact number is not on record here.

For orientation: GI50 means the concentration that inhibits growth by half. Low values mean more potent growth inhibition, high ones less potent growth inhibition. For `COc1cc(CNC(=O)c2cccc(CNC3=NCCN3)c2F)cc(OC)c1` [Compound C3nc, 3-(((4,5-dihydro-1H-imidazol-2-yl)amino)methyl)-N-(3,5-dimethoxybenzyl)-2-fluorobenzamide], the GI50 in [1], in assay [2], in assay [3], in [4], in assay [5] and in [7] was greater than 50 µM throughout. Moreover, the GI50 in [8], in assay [9], in assay [10], in assay [11], in [12] and in assay [13] was greater than 50 µM throughout. Moreover, the “binding to WDR5 of negative control” value in assay [6] is on record as “reduced affinity”.
For `Cc1nc(F)ccc1-c1cc(C(=O)NCc2ccc(Cl)c(Cl)c2)ccc1Cn1ccn(C)c1=N` [Compound C6nc, N-(3,4-dichlorobenzyl)-3-(6-fluoro-2-methylpyridin-3-yl)-4-((2-imino-3-methyl-2,3-dihydro-1H-imidazol-1-yl)methyl)benzamide], the GI50 in [1] was greater than 50 µM; in assay [2], 42 ± 9.02 µM; in assay [3], 30.3 ± 5.94 µM; in assay [4], 26.2 ± 4.75 µM; in assay [5], greater than 50 µM; in [7], greater than 50 µM. In addition, the GI50 in [8] was greater than 50 µM; in assay [9], greater than 50 µM; in assay [14] it was greater than 50 µM; in [10], greater than 50 µM; in assay [11], 31.7 ± 2.45 µM; in assay [15], greater than 50 µM. Besides, the GI50 in assay [12] and in [13] was greater than 50 µM in each case. For the same molecule, in assay [16], the “WDR5 binding events on chromatin” value is reported as “little impact on WDR5 binding”. Moreover, the “effect on gene expression levels” value in [17] is on record as “no significant effect on gene expression levels”.
For the molecule `COc1cc(CNC(=O)c2ccc(F)c(CNC3=NCCN3)c2)cc(OC)c1` [Compound C3, 3-(((4,5-dihydro-1H-imidazol-2-yl)amino)methyl)-N-(3,5-dimethoxybenzyl)-4-fluorobenzamide], the GI50 was 22.1 ± 3.6 µM in [3]; 21.2 ± 2.11 µM in [4]; 8.65 ± 0.989 µM in [5]; greater than 50 µM in [7]; greater than 50 µM in assay [8]; greater than 50 µM in [9]. Also, the GI50 in assay [10], in assay [11], in assay [12] and in [13] was greater than 50 µM throughout. The “reduction in WDR5 binding at five loci” value in assay [18] is greater than 10 fold. In addition, the increase in transcription result in [19] is on record as “no instances in which C3 promoted an increase in transcription”. In assay [20], the “chromatin-bound WDR5 (P3 fraction)” value is “reduced the total amount of chromatin-bound WDR5”.
For `CN1CCN(c2ccc(-c3cccc(CN4CCOCC4)c3)cc2NC(=O)c2c[nH]c(=O)cc2C(F)(F)F)CC1` [OICR-9429, reference compound], in assay [2], the GI50 worked out at 31 µM. For the same molecule, in assay [21], the “transcription of RPGs” value is listed as “selectively inhibited the transcription of WDR5-bound RPGs”. Besides, in assay [22], the “p53 and p21 protein induction” value was “induced both p53 and p21”.
For the molecule `COc1ccc(C2=N[C@@H](c3ccc(Cl)cc3)[C@@H](c3ccc(Cl)cc3)N2C(=O)N2CCNC(=O)C2)c(OC(C)C)c1` [nutlin-3, reference compound], the “p53 turnover in CHX chase” value in assay [23] is listed as “increased the stability of p53”.
